Screening results (PubChem BioAssay)
NadD block: inhibitors of Staphylococcus aureus NadD; purified NadD enzyme, colorimetric absorbance read-out; inhibition, % at 20 µM; 0.78% of 360,000 active; AID 602399; in the data active means inhibition above about 26%
STEP inh: STEP (human) phosphatase inhibition. P54829. recombinant STEP, OMFP fluorogenic substrate, fluorescence. inhibition, % at 20 µM. 0.25% of 360,000 active. AID 588621;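 active means inhibition at 20 µM, scaled per plate between control wells, above about 37%, limit read from the data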;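 further: 0% = DMSO with enzyme and substrate and 100% = substrate only without enzyme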
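material = STEP tyrosine phosphatase | reagent = fluorogenic phosphatase substrate OMFP at 25 µM final | doses = single compound dose of 20 µM, 1% DMSO final | schedule = 20 min reaction, room temperature, in the dark | measured by = fluorescence, 480/540 nm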
Scp1 inh: inhibitors of human Scp-1 phosphatase. Q9GZU7. Recombinant Scp1, phosphopeptide, malachite green phosphate absorbance. inhibition, % at 20 µM. 0.88% of 340,000 active. AID 493091;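 active means inhibition above about 50% at 20 µM, limit read from the data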;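 further: plate controls were DMSO wells with enzyme for no effect and wells lacking enzyme for full effect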
Target sequence (Q9GZU7 76-261 limits assumed): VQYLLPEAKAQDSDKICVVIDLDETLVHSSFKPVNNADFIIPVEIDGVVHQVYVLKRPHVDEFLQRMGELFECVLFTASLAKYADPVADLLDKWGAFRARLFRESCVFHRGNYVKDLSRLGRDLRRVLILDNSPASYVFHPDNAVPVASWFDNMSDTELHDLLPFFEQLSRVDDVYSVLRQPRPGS
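Test system: SCP-1 phosphatase catalytic domain, residues 76-261 | Compound dosing: One concentration, 20 µM, with 1.0% DMSO | Schedule: 45 min room-temperature reaction, 5 min colour, 30 min stabiliser | Detection: Absorbance at 630 nm | Read-out basis: % inhibition of SCP-1 phosphate liberation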
DNMT1 inh: blocks human DNA methyltransferase DNMT1. 0.83% of 360,000 active. P26358. DNMT1 molecular beacon, Hinp1I cleavage, fluorescence. AID 588458. inhibition (reported as % activation of signal), % at 10 µM; in the data active means inhibition above about 50%
LMPTP inh: blocks human LMPTP phosphatase; inhibition, % at 20 µM; recombinant LMPTP-A, OMFP fluorogenic substrate, fluorescence intensity; P24666; 0.22% of 360,000 active;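 active means compounds that cut the enzyme signal by at least half of the control window in the single-dose screen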;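 further: plate controls were DMSO wells with enzyme plus substrate for no effect and substrate without enzyme for full effect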
Target sequence (P24666 whole entry, looked up): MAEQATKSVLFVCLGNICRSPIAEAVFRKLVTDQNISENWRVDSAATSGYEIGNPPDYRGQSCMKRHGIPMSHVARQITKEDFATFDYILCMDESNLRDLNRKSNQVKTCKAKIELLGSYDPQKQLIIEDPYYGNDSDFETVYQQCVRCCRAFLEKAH
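Test system: LMPTP-A phosphatase enzyme; input: 0.625 nM LMPTP-A final; reagent: OMFP substrate, 400 µM final; compound dosing: 20 µM single dose, 3% DMSO; incubation: 50 min dark incubation at room temperature; measured by: endpoint fluorescence intensity from OMFP dephosphorylation; measure: % inhibition relative to no-enzyme and uninhibited control wells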
SUMO1-SIM PPI: alters human SUMO1 binding to SIM partners; P63165; inhibition, % at 20 µM; 0.33% of 360,000 active; SUMO1 binding to a labelled peptide, TR-FRET, 1 h; in the data active means inhibition above about 37%
Target sequence (P63165 whole entry, looked up): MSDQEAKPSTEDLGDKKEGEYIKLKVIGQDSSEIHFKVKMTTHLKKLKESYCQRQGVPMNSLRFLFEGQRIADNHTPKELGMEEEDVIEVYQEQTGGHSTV
NadD conf: NadD (S. aureus) inhibition, single concentration confirmation | shares compounds with NadD block | purified S. aureus NadD, colorimetric enzyme assay | inhibition, % at 20 µM | 13% of 2,000 active | AID 624309; in the data active means inhibition mostly above about 42%, no sharp cut-off; inactive means mostly below about 42%
The depositor's hits bear a star. Only some compounds are listed: those with a hit (about 2.4% of all), similar ones and a draw of the others.

Results for O=C(CC1OC(=O)c2ccccc21)Nc1cc(Cl)ccc1N1CCCC1 (stereo unspecified) ?
NadD block: 32*; STEP inh: 1; Scp1 inh: -1; DNMT1 inh: 21; LMPTP inh: 24; SUMO1-SIM PPI: 6; NadD conf: 12

How did CSc1nc2ccc(NC(=O)CSc3nnc(N)s3)cc2s1 do in these assays?
NadD block: 1; STEP inh: -5; Scp1 inh: 0; DNMT1 inh: -2; LMPTP inh: -1; SUMO1-SIM PPI: 2

Results for O=S(=O)(c1cccc2ccccc12)N1CCC2CC1c1cc(Cl)ccc12 (stereo unspecified) ?
NadD block: 3; STEP inh: 2; Scp1 inh: -17; DNMT1 inh: 1; LMPTP inh: 3; SUMO1-SIM PPI: 4

What do the screens show for `CCOC(=O)c1ccccc1NC(=O)Cc1c(C(=O)O)n(C)c2ccccc12`?
NadD block: -8; STEP inh: 2; Scp1 inh: -15; DNMT1 inh: 3; LMPTP inh: -2; SUMO1-SIM PPI: 5

How did O=C(COc1cccnc1[N+](=O)[O-])Nc1ccc(Cl)c(S(=O)(=O)N2CCOCC2)c1 do in these assays?
NadD block: -10; STEP inh: -4; Scp1 inh: -7; DNMT1 inh: -2; LMPTP inh: 1; SUMO1-SIM PPI: -23

How did Cc1ccc(CNC(=O)c2ccc(N3CCC4(CC3)CC(c3cccc(Br)c3)=NO4)c(NC(=O)c3cccc(C)c3)c2)cc1 do in these assays?
NadD block: 36*; STEP inh: 5; Scp1 inh: 0; DNMT1 inh: -1; LMPTP inh: 5; SUMO1-SIM PPI: 4; NadD conf: 1

Results for O=C(Nc1cccc(F)c1)C1CCCN1S(=O)(=O)c1cccc2cccnc12 (stereo unspecified) ?
NadD block: 2; STEP inh: 3; Scp1 inh: -9; DNMT1 inh: 1; LMPTP inh: -1; SUMO1-SIM PPI: -1

What do the screens show for `COc1cc(OC)cc(C(=O)Oc2ccc(/C=N/Nc3nc4ccccc4s3)cc2OC)c1`?
NadD block: 37*; STEP inh: -1; Scp1 inh: -17; DNMT1 inh: -30; LMPTP inh: 1; SUMO1-SIM PPI: 9; NadD conf: 10

What do the screens show for `Cc1ccc(NS(=O)(=O)c2cc(NC(=O)c3ccc4c(c3)NC(=O)CS4)ccc2C)c(C)c1`?
NadD block: 34*; STEP inh: 6; Scp1 inh: -3; DNMT1 inh: -16; LMPTP inh: 4; SUMO1-SIM PPI: 6; NadD conf: 24

What do the screens show for `Cc1noc(C)c1NC(=O)Nc1cccc2c1O[C@H](CN(C)S(C)(=O)=O)[C@@H](C)CN([C@H](C)CO)C2=O`?
NadD block: 3; STEP inh: -1; Scp1 inh: -5; DNMT1 inh: 5; LMPTP inh: -1; SUMO1-SIM PPI: 2

What do the screens show for `Cc1ccc(NC(=O)C(C)OC(=O)c2cc(=O)[nH]c3ccccc23)cc1S(=O)(=O)N1CCOCC1` (stereo unspecified)?
NadD block: 35*; STEP inh: 0; Scp1 inh: 16; DNMT1 inh: -10; LMPTP inh: 5; SUMO1-SIM PPI: -3; NadD conf: 41

Results for COc1ccc(/C=N/NC(=O)c2cccc([N+](=O)[O-])c2)cc1O ?
NadD block: 4; STEP inh: 1; Scp1 inh: -3; DNMT1 inh: 7; LMPTP inh: 0; SUMO1-SIM PPI: -20

How did CC(C)C[C@@H](CN1CCC[C@H]1CN1C(=O)C(=O)NC[C@@H]1Cc1ccccc1)N1C[C@H](Cc2ccccc2)N(CC2CCCCC2)C(=O)C1=O do in these assays?
NadD block: 33*; LMPTP inh: 2; SUMO1-SIM PPI: 4; NadD conf: 29

Results for COc1ccc(C(O)P(=O)(OCCC(C)C)c2ccc(N(C)C)cc2)cc1 (stereo unspecified) ?
NadD block: -5; STEP inh: -3; Scp1 inh: 15; DNMT1 inh: 1; LMPTP inh: 0; SUMO1-SIM PPI: 0

How did COc1ccc(NS(=O)(=O)c2ccc(NC(=S)NC(=O)/C=C/c3ccccc3)cc2)nn1 do in these assays?
NadD block: 48*; STEP inh: -1; Scp1 inh: -11; DNMT1 inh: 2; LMPTP inh: 3; SUMO1-SIM PPI: 30; NadD conf: 54*

Results for COC(=O)C[C@H]1CC[C@@H](NC(=O)Nc2c(C)noc2C)[C@@H](CO)O1 ?
LMPTP inh: -1; SUMO1-SIM PPI: 4

Results for CC1CCCC(C)N1c1nnc(NC(=O)c2cc(-c3ccc(Br)cc3)on2)s1 (stereo unspecified) ?
NadD block: 41*; STEP inh: 2; Scp1 inh: 6; DNMT1 inh: 20; LMPTP inh: -1; SUMO1-SIM PPI: 3; NadD conf: 20

How did CCN(CC(=O)Nc1ccc(NC(C)=O)cc1)C(=O)CCCc1nc2ccccc2s1 do in these assays?
NadD block: 4; STEP inh: 0; Scp1 inh: -5; DNMT1 inh: 5; LMPTP inh: 0; SUMO1-SIM PPI: -4

Results for CC(C)C[C@@H](CN1CCC[C@H]1CN1C(=O)C(=O)NC[C@@H]1Cc1ccc(O)cc1)N1C[C@H](Cc2ccc(O)cc2)N(CC2CCCCC2)C(=O)C1=O ?
NadD block: 32*; LMPTP inh: 1; SUMO1-SIM PPI: 4; NadD conf: 30

Results for Cc1ccc(C)c2nc(N3CCCC3)c(C#N)cc12 ?
NadD block: 32*; STEP inh: -5; Scp1 inh: -9; DNMT1 inh: -2; LMPTP inh: 2; SUMO1-SIM PPI: -7; NadD conf: 11

What do the screens show for `O=C(NC(O)C(=O)c1ccc(F)cc1)c1ccc(F)cc1` (stereo unspecified)?
NadD block: -3; STEP inh: 0; Scp1 inh: -6; DNMT1 inh: 1; LMPTP inh: -1; SUMO1-SIM PPI: -2

How did Cc1nn(-c2ccc(Cl)cc2)c(Cl)c1/C=N/NC(=O)c1ccc(NS(=O)(=O)c2cccs2)cc1 do in these assays?
NadD block: 41*; STEP inh: -2; Scp1 inh: -14; DNMT1 inh: -11; LMPTP inh: 5; SUMO1-SIM PPI: 8; NadD conf: 63*
